Laboratory results taken from article PMC3698760 (Journal of the American Heart Association: Cardiovascular …, 2013).

Legend:
apoE‐deficient mice [1] = assay: Plasma lipoprotein profiles analyzed by HPLC, 16-week treatment; type: in vivo; details: scrambled peptides i.p. 16 weeks, n=7, mean±SD
Method in brief: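 Plasma from apoE−/− mice after 16-week i.p. dosing (3 times weekly) was separated by HPLC into 20 particle-size subfractions. Each subfraction was assayed enzymatically for total cholesterol, free cholesterol, triglycerides and phospholipids; mean±SD.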

[2] = test system: apoE−/− mice fed a high‐fat diet; assay: Aortic atherosclerotic lesion formation, 16-week treatment; type: in vivo; details: scrambled FAMP i.p. 3 times per week, 16 weeks; Oil Red O; mean±SD
Method in brief: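 Male apoE−/− mice, bought at six weeks, fed a high-fat diet (0.5% cholesterol, 10% fat) and dosed i.p. 3 times per week for 16 weeks: test peptide at 10 or 50 mg/kg per day, or scrambled peptide. Whole aortas were then stained with Oil Red O. Lesion area was scored by image analysis as percentage of aorta from ascending aorta to abdominal bifurcation.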

apoE‐deficient mice [3] = assay: Plasma lipid profiles by enzymatic assay, 16-week treatment; type: in vivo; details: scrambled peptides i.p. 16 weeks, n=7; high-fat-fed apoE-deficient mice; mean±SD
Method in brief: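 Overnight-fasting plasma taken after 16 weeks from 19 of 23 high-fat-fed apoE−/− mice. Dosing was i.p. 3 times weekly with scrambled peptide or test peptide at 10 or 50 mg/kg per day. Total cholesterol, triglyceride and HDL cholesterol were measured by enzymatic assay; mean±SD.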

Circular dichroism = type: physicochemical; details: CD spectra in water, 200 to 260 nm
Method in brief: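 Spectra of peptides and human apoA-I (17.8 to 178 μmol/L) recorded at 25°C in a thermostatted quartz cell with 0.1 mm path length, scanning 200–260 nm. Results expressed as mean residue ellipticity (deg cm² dmol⁻¹).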

ABCA1 = ABCA1 (Homo sapiens, UniProt O95477); assay: Probucol-inhibitable, ABCA1-specific cholesterol efflux in A172 cells; type: cell-based; details: probucol 10 μmol/L
Method in brief: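 A172 glioblastoma cells, labelled with ³H-cholesterol, were held in serum-free 0.2% BSA medium with 5 μmol/L T0901317 and 5 μmol/L 9-cis-retinoic acid. Cells were exposed for 4 h to 20 μg/mL acceptor, with or without 10 μmol/L probucol. ABCA1-dependent efflux was taken as the probucol-inhibitable fraction.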

A172 human glioblastoma = assay: Cellular cholesterol efflux in A172 human cells; type: cell-based; details: 4 hours
Method in brief: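 A172 human glioblastoma cells were grown in DMEM with 10% FBS and antibiotics, then labelled with ³H‑cholesterol. Efflux ran in serum‑free medium with 0.2% BSA, 5 μmol/L T0901317 and 5 μmol/L 9‑cis‑retinoic acid, with or without 10 μmol/L probucol. Acceptor was human apoA‑I or test peptide at 20 μg/mL, or a molar dose series, for 4 h. n=4–5; mean±SD.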

[4] = test system: monocyte‐derived macrophages from an ABCA1‐deficient Tangier disease patient; type: cell-based, human; details: 20 μg/mL, 4 hours, n=4
Method in brief: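 Peripheral blood monocyte‑derived macrophages came from a healthy volunteer and a Tangier disease patient, with ethics approval and written consent. Cells were isolated by Lymphoprep density separation and labelled with ³H‑cholesterol. Efflux was run in serum‑free 0.2% BSA medium with or without 20 μg/mL human apoA‑I or test peptide for 4 h. n=4; mean±SD.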

Sequence of ABCA1 (O95477 whole entry): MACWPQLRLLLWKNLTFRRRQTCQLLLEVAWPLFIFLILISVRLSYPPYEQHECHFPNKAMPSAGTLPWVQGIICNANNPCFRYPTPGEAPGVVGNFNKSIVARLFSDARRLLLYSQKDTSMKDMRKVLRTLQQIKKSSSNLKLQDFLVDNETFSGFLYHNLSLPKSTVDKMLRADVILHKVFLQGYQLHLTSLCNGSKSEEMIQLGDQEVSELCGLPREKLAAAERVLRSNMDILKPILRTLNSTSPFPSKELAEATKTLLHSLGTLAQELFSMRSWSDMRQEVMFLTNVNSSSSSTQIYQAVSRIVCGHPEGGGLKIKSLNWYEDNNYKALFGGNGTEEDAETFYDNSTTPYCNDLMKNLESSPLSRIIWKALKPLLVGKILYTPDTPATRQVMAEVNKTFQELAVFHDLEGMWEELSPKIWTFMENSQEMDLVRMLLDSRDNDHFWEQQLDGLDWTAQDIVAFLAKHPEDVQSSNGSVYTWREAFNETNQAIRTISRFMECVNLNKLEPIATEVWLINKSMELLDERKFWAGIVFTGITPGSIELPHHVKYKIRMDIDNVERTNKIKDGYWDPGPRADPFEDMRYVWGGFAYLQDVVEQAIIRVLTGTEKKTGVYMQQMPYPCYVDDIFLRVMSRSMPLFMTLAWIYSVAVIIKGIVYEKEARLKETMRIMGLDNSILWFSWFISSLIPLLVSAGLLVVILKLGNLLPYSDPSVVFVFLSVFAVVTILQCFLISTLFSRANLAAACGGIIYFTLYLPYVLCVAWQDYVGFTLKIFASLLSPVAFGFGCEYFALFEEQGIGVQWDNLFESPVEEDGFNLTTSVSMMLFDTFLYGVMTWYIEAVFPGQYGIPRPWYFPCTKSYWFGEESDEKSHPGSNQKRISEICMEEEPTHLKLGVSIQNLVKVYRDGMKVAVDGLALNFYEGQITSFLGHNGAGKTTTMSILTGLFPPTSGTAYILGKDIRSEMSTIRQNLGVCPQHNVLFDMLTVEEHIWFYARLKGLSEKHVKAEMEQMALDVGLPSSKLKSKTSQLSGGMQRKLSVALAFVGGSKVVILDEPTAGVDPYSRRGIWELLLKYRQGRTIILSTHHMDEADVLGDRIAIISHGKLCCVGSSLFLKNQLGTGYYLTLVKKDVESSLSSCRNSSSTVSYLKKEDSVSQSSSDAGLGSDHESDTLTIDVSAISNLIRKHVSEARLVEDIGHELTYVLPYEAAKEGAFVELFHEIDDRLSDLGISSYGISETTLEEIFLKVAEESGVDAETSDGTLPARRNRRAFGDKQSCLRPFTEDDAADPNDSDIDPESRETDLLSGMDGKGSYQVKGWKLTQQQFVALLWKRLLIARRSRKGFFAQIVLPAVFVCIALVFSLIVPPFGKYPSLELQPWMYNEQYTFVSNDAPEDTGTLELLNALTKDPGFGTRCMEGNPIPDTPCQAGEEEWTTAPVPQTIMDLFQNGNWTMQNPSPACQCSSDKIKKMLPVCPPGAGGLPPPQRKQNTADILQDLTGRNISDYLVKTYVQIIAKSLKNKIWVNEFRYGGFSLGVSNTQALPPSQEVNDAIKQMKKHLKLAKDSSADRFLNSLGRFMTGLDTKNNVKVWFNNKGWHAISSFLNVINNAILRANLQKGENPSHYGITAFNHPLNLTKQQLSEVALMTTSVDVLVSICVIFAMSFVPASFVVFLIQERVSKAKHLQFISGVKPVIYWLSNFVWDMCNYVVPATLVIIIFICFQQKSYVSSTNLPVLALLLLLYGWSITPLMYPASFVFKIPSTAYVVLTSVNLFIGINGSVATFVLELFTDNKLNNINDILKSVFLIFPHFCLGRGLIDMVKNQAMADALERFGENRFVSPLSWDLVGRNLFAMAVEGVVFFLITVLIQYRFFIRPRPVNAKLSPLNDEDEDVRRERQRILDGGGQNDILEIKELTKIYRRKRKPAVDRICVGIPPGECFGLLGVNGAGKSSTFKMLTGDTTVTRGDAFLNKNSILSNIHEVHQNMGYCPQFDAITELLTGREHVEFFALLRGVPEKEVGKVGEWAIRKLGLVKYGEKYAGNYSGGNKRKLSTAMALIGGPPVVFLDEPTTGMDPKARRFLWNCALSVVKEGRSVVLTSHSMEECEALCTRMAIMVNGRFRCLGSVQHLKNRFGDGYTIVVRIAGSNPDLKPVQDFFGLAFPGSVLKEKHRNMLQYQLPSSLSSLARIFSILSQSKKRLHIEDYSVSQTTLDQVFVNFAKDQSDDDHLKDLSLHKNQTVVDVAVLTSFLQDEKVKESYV

Substance: H-ATEFLHLLLLKLLKKKEDELLAYA-OH [Scrambled FAMP, reference compound]
- Cholesterol, CM (>80 nm) (apoE‐deficient mice [1]): 106.2 ± 47.8 mg/dL
- Cholesterol, HDL (8 to 16 nm) (apoE‐deficient mice [1]): 23.0 ± 4.5 mg/dL
- Cholesterol, HDL Subfractions Intermediate Particles (apoE‐deficient mice [1]): 12.0 ± 3.4 mg/dL
- Cholesterol, HDL Subfractions Large Particles (apoE‐deficient mice [1]): 7.2 ± 1.5 mg/dL
- Cholesterol, HDL Subfractions Small Particles (apoE‐deficient mice [1]): 3.8 ± 0.5 mg/dL
- Cholesterol, LDL (16 to 30 nm) (apoE‐deficient mice [1]): 165.3 ± 25.4 mg/dL
- Cholesterol, VLDL (30 to 80 nm) (apoE‐deficient mice [1]): 423.7 ± 96.1 mg/dL
- Free cholesterol, CM (>80 nm) (apoE‐deficient mice [1]): 44.9 ± 20.5 mg/dL
- Free cholesterol, HDL (8 to 16 nm) (apoE‐deficient mice [1]): 12.5 ± 1.4 mg/dL
- Free cholesterol, HDL Subfractions Intermediate Particles (apoE‐deficient mice [1]): 5.1 ± 0.5 mg/dL
- Free cholesterol, HDL Subfractions Large Particles (apoE‐deficient mice [1]): 5.7 ± 1.1 mg/dL
- Free cholesterol, HDL Subfractions Small Particles (apoE‐deficient mice [1]): 1.7 ± 0.2 mg/dL
- Free cholesterol, LDL (16 to 30 nm) (apoE‐deficient mice [1]): 80.9 ± 10.1 mg/dL
- Free cholesterol, VLDL (30 to 80 nm) (apoE‐deficient mice [1]): 179.8 ± 35.9 mg/dL
- Phospholipids, CM (>80 nm) (apoE‐deficient mice [1]): 53.0 ± 22.3 mg/dL
- Phospholipids, HDL (8 to 16 nm) (apoE‐deficient mice [1]): 45.5 ± 10.3 mg/dL
- Phospholipids, HDL Subfractions Intermediate Particles (apoE‐deficient mice [1]): 28.1 ± 7.4 mg/dL
- Phospholipids, HDL Subfractions Large Particles (apoE‐deficient mice [1]): 12.4 ± 3.3 mg/dL
- Phospholipids, HDL Subfractions Small Particles (apoE‐deficient mice [1]): 5.0 ± 1.7 mg/dL
- Phospholipids, LDL (16 to 30 nm) (apoE‐deficient mice [1]): 133.6 ± 20.5 mg/dL
- Phospholipids, VLDL (30 to 80 nm) (apoE‐deficient mice [1]): 228.2 ± 40.0 mg/dL
- Triglyceride, CM (>80 nm) (apoE‐deficient mice [1]): 13.9 ± 7.5 mg/dL
- Triglyceride, HDL (8 to 16 nm) (apoE‐deficient mice [1]): 3.3 ± 0.8 mg/dL
- Triglyceride, HDL Subfractions Intermediate Particles (apoE‐deficient mice [1]): 1.5 ± 0.5 mg/dL
- Triglyceride, HDL Subfractions Large Particles (apoE‐deficient mice [1]): 0.6 ± 0.2 mg/dL
- Triglyceride, HDL Subfractions Small Particles (apoE‐deficient mice [1]): 1.1 ± 0.3 mg/dL
- Triglyceride, LDL (16 to 30 nm) (apoE‐deficient mice [1]): 12.3 ± 4.2 mg/dL
- Triglyceride, VLDL (30 to 80 nm) (apoE‐deficient mice [1]): 33.8 ± 7.7 mg/dL
- relative surface area of aortic plaque lesions [2]: 31.3±8.9%
- HDL Cholesterol (apoE‐deficient mice [3]): 12.6 ± 4.8 mg/dL
- Total Cholesterol (apoE‐deficient mice [3]): 1373.9 ± 499.2 mg/dL
- Triglyceride (apoE‐deficient mice [3]): 119.9 ± 21.7 mg/dL

Substance: H-ATEHLSTLSEKAKPALEDLLKKLL-OH [FAMP4]
- α‐helical conformation (CD spectra) (Circular dichroism): but not FAMP4, formed strong α‐helical conformations

Substance: H-ALEHLFTLSEKALKALEDLLKKLL-OH [FAMP2]
- α‐helical conformation (CD spectra) (Circular dichroism): formed strong α‐helical conformations

Substance: Ac-DWFKAFYDKVAEKFKEAF-NH2 [L‐4F, reference compound]
- percentage of probucol‐inhibitable, ABCA1‐specific cholesterol efflux (ABCA1): much more unspecific cholesterol efflux compared with FAMP5

Substance: human apoA‐I: Human apoA‐I purchased from Calbiochem, 243–amino acid major HDL protein
- concentration adequate for a saturating effect on cholesterol efflux (A172 human glioblastoma; A172 cells): 20 µg/mL
- effect of ABCA1 inactivation (probucol) on peptide-mediated cholesterol efflux (A172 human glioblastoma; probucol 10 μmol/L, 20 μg/mL): drastically inhibited
- cholesterol efflux in Tangier disease macrophages vs healthy subject [4]: suppressed
